Measurements as given in ChEMBL document CHEMBL1255315, “The hepatitis C virus replicon presents a higher barrier to resistance to nucleoside analogs than to nonnucleoside polymerase or protease inhibitors” (Antimicrob Agents Chemother, 2008).

What was measured:
Hepatitis C virus [1] = assay: Antiviral activity against Hepatitis C virus subtype 1b Con1 infected in human HuH7 cells after 3 days by luciferase reporter gene assay; format: functional, organism-based, Hepacivirus hominis; conditions: Con1, Huh-7, 72 h
How it was run: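 Huh7-derived 2209-23 cells stably carrying a GT 1b Con1 subgenomic replicon encoding Renilla luciferase, incubated with compound for 3 days. The EC50 is the concentration that reduces reporter luciferase activity by 50% versus untreated controls. Values are reported as mean ± SD over repeated experiments, with the number of experiments differing by compound.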

[2] = Cytotoxicity against human HuH7 cells; format: cell-based, Huh-7
How it was run: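 Viability of the stable GT 1b Con1 replicon cells was measured by MTT or WST-1 assay to give CC50, the 50% cytotoxic concentration. The number of experiments matched the EC50 determinations, and values are reported as mean ± SD.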

Hepatitis C virus [3] = assay: Antiviral activity against HCV infected in human assessed as log reduction in viral load at 4500 […] BID; format: functional, Hepacivirus hominis
Hepatitis C virus [4] = assay: Antiviral activity against HCV subtype 1b infected in human HuH7 cells assessed as number of resistant colonies formed at 10 times EC50 after 3 weeks; format: functional, Hepacivirus hominis, genotype 1b, Huh-7
How it was run: (§1)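 Huh7 cells stably carrying a GT 1b subgenomic neoR replicon, seeded at 1 × 10^5 cells/well with 0.5 mg/ml G418, were exposed to one or two inhibitors at multiples of EC50 (from the 3-day Con1 2209-23 luciferase assay). Medium was changed twice weekly, with a 1:4 split at ~95% confluence. After 3 weeks, cells were formaldehyde-fixed and crystal violet-stained, and colonies were counted.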

Hepatitis C virus [5] = assay: Antiviral activity against HCV infected in human assessed as log reduction in viral load measured on day 4 postdose; format: functional, Hepacivirus hominis
Hepatitis C virus [6] = assay: Antiviral activity against HCV subtype 1b infected in human HuH7 cells assessed as number of resistant colonies formed at 15 times EC50 after 3 weeks; format: functional, Hepacivirus hominis, genotype 1b, Huh-7; how it was run: as §1
Hepatitis C virus [7] = assay: Antiviral activity against HCV genotype 1 infected in human assessed as log reduction in viral load at 750 mg administered every 8 hrs for 14 days
Hepatitis C virus [8] = assay: Antiviral activity against HCV infected in human assessed as log reduction in viral load at 800 […] SID; format: functional, Hepacivirus hominis

Compound	EC50 (Hepatitis C virus [1]) [nM]	CC50 [2] [nM]	also measured
C[C@@]1(F)[C@H](O)[C@@H](CO)O[C@H]1n1ccc(N)nc1=O	610	> 100000	–
C[C@@]1(O)[C@H](O)[C@@H](CO)O[C@H]1n1ccc(N)nc1=O	1230	> 100000	–
[N-]=[N+]=N[C@]1(CO)O[C@@H](n2ccc(N)nc2=O)[C@H](O)[C@@H]1O [4'-AZIDOCYTIDINE]	1280	> 100000	–
CC(C)C(=O)OC[C@@]1(N=[N+]=[N-])O[C@@H](n2ccc(N)nc2=O)[C@H](OC(=O)C(C)C)[C@@H]1OC(=O)C(C)C [BALAPIRAVIR]	–	–	FC (Hepatitis C virus [3]): 3.7
CNC(=O)c1c(-c2ccc(F)cc2)oc2cc(N(CCO)S(C)(=O)=O)c(C3CC3)cc12 [NESBUVIR]	17	> 100000	Activity (Hepatitis C virus [4]): 60; FC (Hepatitis C virus [5]): 1.4; Activity (Hepatitis C virus [6]): 36
CCC[C@H](NC(=O)[C@@H]1[C@H]2CCC[C@H]2CN1C(=O)[C@@H](NC(=O)[C@@H](NC(=O)c1cnccn1)C1CCCCC1)C(C)(C)C)C(=O)C(=O)NC1CC1 [TELAPREVIR]	560	26700	Activity (Hepatitis C virus [7]): > 4 log10IU/ml; Activity (Hepatitis C virus [6]): 93
CC(C)[C@H](N)C(=O)O[C@@H]1[C@@H](CO)O[C@@H](n2ccc(N)nc2=O)[C@]1(C)O [VALOPICITABINE]	–	–	FC (Hepatitis C virus [8]): 1.2
